Experimental data: ChEMBL document CHEMBL1137671, “Synthesis of 1-(2,6-dichlorophenyl)-3-methylene-1,3-dihydro-indol-2-one derivatives and in vitro anticancer evaluation against SW620 colon cancer cell line” (Eur J Med Chem, 2009)
pIC50: −log10 of the molar value. ≈ marks a conversion by molar mass, not a printed value.

Test system: not listed separately
Assay: Inhibition of FGFR autophosphorylation
Conditions: not given

SMILES	pIC50
O=CN1CCN(c2ccc(/C=C3\C(=O)Nc4ccccc43)cc2)CC1	5.00
Cc1c[nH]c(/C=C2\C(=O)Nc3ccccc32)c1CCC(=O)O	5.00

Test system: SW-620
Assay: Cytotoxicity against human SW620 cells after 3 days by MTT assay
Type: functional
Conditions: SW-620, 72 h, read-out: ED50 (the source's name)
Method in brief: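 SW620 human colon cancer cells seeded at 10,000 per well and exposed to 1-100 µM for 72 h in a CO₂ incubator, with untreated controls. Then 125 µg MTT per well for 3 h, followed by lysis in 10% SDS-0.01 N HCl. Absorbance was read at 540 nm. % cytotoxicity = (1 − (treated − blank)/control) × 100.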

SMILES	EC50 [µg/mL]
O=C1/C(=C\c2cccc3ccccc23)c2ccccc2N1c1c(Cl)cccc1Cl	> 100
O=C1/C(=C/c2cc3ccccc3nc2Cl)c2ccccc2N1c1c(Cl)cccc1Cl	25 (≈ 55.3 µM)
O=C1/C(=C/c2ccc(Cl)cc2)c2ccccc2N1c1c(Cl)cccc1Cl	100 (≈ 250 µM)
O=C1/C(=C/c2ccc(Cl)cc2Cl)c2ccccc2N1c1c(Cl)cccc1Cl	2 (≈ 4.6 µM)
O=C1Cc2ccccc2N1c1c(Cl)cccc1Cl	> 100
O=C1/C(=C/c2ccccc2[N+](=O)[O-])c2ccccc2N1c1c(Cl)cccc1Cl	90 (≈ 219 µM)
COc1ccc(/C=C2/C(=O)N(c3c(Cl)cccc3Cl)c3ccccc32)cc1	> 100
O=C1/C(=C/c2cccc(Oc3ccccc3)c2)c2ccccc2N1c1c(Cl)cccc1Cl	50 (≈ 109 µM)
COc1ccc(/C=C2/C(=O)N(c3c(Cl)cccc3Cl)c3ccccc32)cc1OC	50 (≈ 117 µM)
CN(C)c1ccc(/C=C2/C(=O)N(c3c(Cl)cccc3Cl)c3ccccc32)cc1	> 100
O=C1/C(=C/c2c(Cl)cccc2Cl)c2ccccc2N1c1c(Cl)cccc1Cl	> 100
O=C1/C(=C/c2ccccc2)c2ccccc2N1c1c(Cl)cccc1Cl	100 (≈ 273 µM)
O=C1/C(=C/c2cccc(Cl)c2)c2ccccc2N1c1c(Cl)cccc1Cl	50 (≈ 125 µM)
Cc1ccc2cc(/C=C3/C(=O)N(c4c(Cl)cccc4Cl)c4ccccc43)c(Cl)nc2c1C	> 100
O=C1/C(=C/c2ccco2)c2ccccc2N1c1c(Cl)cccc1Cl	> 100
Cc1ccc2nc(Cl)c(/C=C3/C(=O)N(c4c(Cl)cccc4Cl)c4ccccc43)cc2c1	40 (≈ 85.9 µM)
O=C1/C(=C/c2ccccc2Cl)c2ccccc2N1c1c(Cl)cccc1Cl	15 (≈ 37.4 µM)
O=C1/C(=C/c2ccc(O)cc2)c2ccccc2N1c1c(Cl)cccc1Cl	50 (≈ 131 µM)
O=C1/C(=C/c2ccc(F)cc2)c2ccccc2N1c1c(Cl)cccc1Cl	5 (≈ 13 µM)
